According to ChEMBL document CHEMBL1123214, “(o- and p-Nitrobenzyloxycarbonyl)-5-fluorouracil derivatives as potential conjugated bioreductive alkylating agents” (1986):

Experiments:
Assay type in all cases: functional
Mus musculus [1] = assay: Compound was tested for the effect on the survival time of the mice bearing P388 leukemia at dose 40 mg/kg; ratio of survival time of treated and control
Outline: (§1)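 Ascites cells were taken from donor CDF₁ mice with 7-day growths, spun, diluted 10-fold in isotonic saline and set to 10⁷ cells/mL. About 10⁶ cells were given ip per mouse. Drug was homogenized in 20% aqueous Tween 80, made up in saline, and given ip once daily for 6 days from 24 h after implant. Vehicle controls were included. Read-out was survival time, as T/C × 100, with % weight change as toxicity.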

Mus musculus [2] = assay: Compound was tested for the effect on the survival time of the mice bearing P388 leukemia at dose 20 mg/kg; outline: as §1
Mus musculus [3] = assay: Compound was tested for the effect on the survival time of the mice bearing P388 leukemia at dose 100 mg/kg; ratio of survival time of treated and control; outline: as §1
Mus musculus [4] = assay: Compound was tested for the effect on the survival time of the mice bearing Sarcoma 180 ascites at dose of 10 mg/kg; outline: as §1
Mus musculus [5] = assay: Compound was tested for the effect on the survival time of the mice bearing Sarcoma 180 ascites at dose of 20 mg/kg; outline: as §1
Mus musculus [6] = assay: Compound was tested for the effect on the survival time of the mice bearing Sarcoma 180 ascites at dose of 40 mg/kg; outline: as §1
Mus musculus [7] = assay: Compound was tested for the effect on the survival time of the mice bearing P388 leukemia at dose 80 mg/kg; outline: as §1
Mus musculus [8] = assay: Compound was tested for the effect on the survival time of the mice bearing P388 leukemia at dose 80 mg/kg; ratio of survival time of treated and control; outline: as §1
Mus musculus [9] = assay: Compound was tested for the effect on the survival time of the mice bearing P388 leukemia at dose 40 mg/kg; outline: as §1
Mus musculus [10] = assay: Compound was tested for the effect on the survival time of the mice bearing P388 leukemia at dose 60 mg/kg; outline: as §1
Mus musculus [11] = assay: Compound was tested for the effect on the survival time of the mice bearing P388 leukemia at dose 200 mg/kg; ratio of survival time of treated and control; outline: as §1
Mus musculus [12] = assay: Compound was tested for the effect on the survival time of the mice bearing P388 leukemia at dose 200 mg/kg; outline: as §1
Mus musculus [13] = assay: Compound was tested for the effect on the survival time of the mice bearing P388 leukemia at dose 20 mg/kg; ratio of survival time of treated and control; outline: as §1
Mus musculus [14] = assay: Compound was tested for the effect on the survival time of the mice bearing P388 leukemia at dose 100 mg/kg; outline: as §1
Mus musculus [15] = assay: Compound was tested for the effect on the survival time of the mice bearing Sarcoma 180 ascites at dose of 40 mg/kg; ratio of survival time of treated and control; outline: as §1
Mus musculus [16] = assay: Compound was tested for the effect on the survival time of the mice bearing Sarcoma 180 ascites at dose of 20 mg/kg; ratio of survival time of treated and control; outline: as §1
Mus musculus [17] = assay: Compound was tested for the effect on the survival time of the mice bearing Sarcoma 180 ascites at dose of 10 mg/kg; ratio of survival time of treated and control; outline: as §1
Mus musculus [18] = assay: Compound was tested for the effect on the survival time of the mice bearing P388 leukemia at dose 60 mg/kg; ratio of survival time of treated and control; outline: as §1
Mus musculus [19] = assay: Compound was tested for the effect on the survival time of the mice bearing P388 leukemia at dose 50 mg/kg; ratio of survival time of treated and control; outline: as §1
Mus musculus [20] = assay: Compound was tested for the effect on the survival time of the mice bearing P388 leukemia at dose 25 mg/kg; outline: as §1
Mus musculus [21] = assay: Compound was tested for the effect on the survival time of the mice bearing P388 leukemia at dose 50 mg/kg; outline: as §1
Mus musculus [22] = assay: Compound was tested for the effect on the survival time of the mice bearing P388 leukemia at dose 25 mg/kg; ratio of survival time of treated and control; outline: as §1

| Structure (SMILES) | T/C (Mus musculus [3]) | Change in weight (Mus musculus [10]) [%] | Change in weight (Mus musculus [14]) [%] | T/C (Mus musculus [18]) | T/C (Mus musculus [19]) | Change in weight (Mus musculus [20]) [%] | Change in weight (Mus musculus [21]) [%] | T/C (Mus musculus [22]) | further results |
| --- | --- | --- | --- | --- | --- | --- | --- | --- | --- |
| O=C(Cc1ccc([N+](=O)[O-])cc1)On1c(=O)[nH]cc(F)c1=O | 158 | -2.9 | -11.6 | 196 |  |  |  |  | T/C (Mus musculus [1]): 190; Change in weight (Mus musculus [2]): 5.6%; Change in weight (Mus musculus [4]): 9.6%; Change in weight (Mus musculus [5]): 2.7%; Change in weight (Mus musculus [6]): -7.6%; Change in weight (Mus musculus [7]): -5.8%; T/C (Mus musculus [8]): 212; Change in weight (Mus musculus [9]): 0%; T/C (Mus musculus [11]): 64; Change in weight (Mus musculus [12]): -10.7%; T/C (Mus musculus [13]): 165; T/C (Mus musculus [15]): 332; T/C (Mus musculus [16]): 124; T/C (Mus musculus [17]): 159 |
| O=c1c(F)cn(Cc2ccccc2[N+](=O)[O-])c(=O)n1Cc1ccccc1[N+](=O)[O-] | 86 |  | 22.4 |  | 88 | 17.8 | 15 | 90 |  |
| O=c1c(F)cn(C2CCCO2)c(=O)n1Cc1ccccc1[N+](=O)[O-] (stereo not drawn) | 96 |  | 13.7 |  | 96 | 10.3 | 7.8 | 90 |  |
| O=c1[nH]c(=O)n(Cc2ccccc2[N+](=O)[O-])cc1F | 88 |  | 20.8 |  | 92 | 13.3 | 10 | 90 |  |
| O=C(Cc1ccc([N+](=O)[O-])cc1)On1cc(F)c(=O)n(OC(=O)Cc2ccc([N+](=O)[O-])cc2)c1=O |  | -5.5 |  | 149 |  |  |  |  | T/C (Mus musculus [1]): 136; Change in weight (Mus musculus [7]): -7.4%; T/C (Mus musculus [8]): 158; Change in weight (Mus musculus [9]): -2.7% |
| O=c1[nH]cc(F)c(=O)[nH]1 [FLUOROURACIL] |  |  |  |  |  |  |  |  | Change in weight (Mus musculus [2]): -12.5%; Change in weight (Mus musculus [5]): -3.4%; T/C (Mus musculus [13]): 185; T/C (Mus musculus [16]): 277 |
| O=c1[nH]c(=O)n(C2CCCO2)cc1F (stereo not drawn) [TEGAFUR] |  | 12.2 |  | 100 |  |  |  |  |  |
